# Measurements from ChEMBL document CHEMBL5154815, “A Series of Substituted Bis-Aminotriazines Are Activators of the Natriuretic Peptide Receptor C” (J Med Chem, 2022).
# The source made the active and inactive calls. The rule behind the calls is not given here.
# What was measured:
# [1] = biological target: T1, Atrial natriuretic peptide receptor 3 (Rattus norvegicus, UniProt P41740); assay: Agonist activity at NPRC in rat aorta assessed as vasorelaxation by Organ bath assay; type: tissue-based
# T1 sequence (P41740 whole entry): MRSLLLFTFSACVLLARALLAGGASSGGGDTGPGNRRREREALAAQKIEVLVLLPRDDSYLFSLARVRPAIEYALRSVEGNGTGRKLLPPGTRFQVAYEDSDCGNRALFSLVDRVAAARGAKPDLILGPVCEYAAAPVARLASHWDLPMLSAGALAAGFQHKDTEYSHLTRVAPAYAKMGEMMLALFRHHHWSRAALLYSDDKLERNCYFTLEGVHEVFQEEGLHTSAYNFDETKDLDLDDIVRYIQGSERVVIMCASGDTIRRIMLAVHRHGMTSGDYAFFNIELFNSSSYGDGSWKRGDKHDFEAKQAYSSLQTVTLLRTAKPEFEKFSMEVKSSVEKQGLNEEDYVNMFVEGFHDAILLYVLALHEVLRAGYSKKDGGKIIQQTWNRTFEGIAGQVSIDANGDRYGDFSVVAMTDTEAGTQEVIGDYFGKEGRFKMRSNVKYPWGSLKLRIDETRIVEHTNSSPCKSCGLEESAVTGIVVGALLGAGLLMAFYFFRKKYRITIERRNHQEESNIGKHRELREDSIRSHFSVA
# [2] = biological target: T2, Atrial natriuretic peptide receptor 3 (Homo sapiens) (UniProt P17342); assay: Agonist activity at NPRC in human Hela cells assessed as decrease in forskolin-induced cAMP level at 100 uM relative to control; type: cell-based; set-up: scale not given: the % may be the effect or the level left
# T2 sequence (whole entry): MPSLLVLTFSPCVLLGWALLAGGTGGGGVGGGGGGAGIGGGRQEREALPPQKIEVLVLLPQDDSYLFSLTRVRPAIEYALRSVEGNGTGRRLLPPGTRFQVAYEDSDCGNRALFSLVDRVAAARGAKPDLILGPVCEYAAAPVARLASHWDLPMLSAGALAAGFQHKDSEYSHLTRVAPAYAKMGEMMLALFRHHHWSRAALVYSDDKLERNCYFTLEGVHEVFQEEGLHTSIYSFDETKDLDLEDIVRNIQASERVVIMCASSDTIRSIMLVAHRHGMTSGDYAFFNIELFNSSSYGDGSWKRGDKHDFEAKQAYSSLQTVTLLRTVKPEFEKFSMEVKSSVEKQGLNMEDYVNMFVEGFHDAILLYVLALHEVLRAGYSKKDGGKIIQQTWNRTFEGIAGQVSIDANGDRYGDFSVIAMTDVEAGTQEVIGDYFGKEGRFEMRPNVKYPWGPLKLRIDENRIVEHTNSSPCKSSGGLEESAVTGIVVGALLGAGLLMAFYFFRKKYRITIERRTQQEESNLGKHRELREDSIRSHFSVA
# [3] = Stability in Sprague-Dawley rat hepatocytes assessed as clearance per […] at 1 uM after 20 mins by LC-MS/MS analysis; type: ADME, cell-based, Hepatocyte
# in vivo = conditions: C57BL/6, mouse, po, 10 mg/kg
# Cytochrome P450 3A4 = Cytochrome P450 3A4 (Homo sapiens, UniProt P08684); assay: Inhibition of CYP3A4 in human liver microsomes using midazolam as a substrate preincubated for 10 mins followed by NADPH addition and measured after 20 mins by LC/MS/MS analysis
# Cytochrome P450 3A4, sequence (P08684 whole entry, the tested form may be a part): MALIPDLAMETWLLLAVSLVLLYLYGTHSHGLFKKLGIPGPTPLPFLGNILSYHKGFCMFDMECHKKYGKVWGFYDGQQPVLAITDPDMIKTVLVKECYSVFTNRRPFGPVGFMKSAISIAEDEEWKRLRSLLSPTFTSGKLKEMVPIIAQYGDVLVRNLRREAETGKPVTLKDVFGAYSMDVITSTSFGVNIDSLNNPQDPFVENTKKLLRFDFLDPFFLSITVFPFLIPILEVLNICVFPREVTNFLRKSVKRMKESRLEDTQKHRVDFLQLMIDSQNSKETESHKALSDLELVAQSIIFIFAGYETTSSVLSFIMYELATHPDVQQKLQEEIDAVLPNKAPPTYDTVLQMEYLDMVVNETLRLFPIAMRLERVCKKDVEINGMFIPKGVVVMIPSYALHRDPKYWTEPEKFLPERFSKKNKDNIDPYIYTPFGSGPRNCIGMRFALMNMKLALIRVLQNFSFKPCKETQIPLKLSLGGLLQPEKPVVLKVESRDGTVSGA
# [4] = biological target: T2, Atrial natriuretic peptide receptor 3 (Homo sapiens); assay: Displacement of Flu-P19 probe from human NPR-C (27 to 541 residues) at 300 uM by fluorescence polarization analysis relative to control
# In short: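 Competition fluorescence polarization with NPR-C protein 20 nM and Flu-P19 probe 150 pM (final) in PBS-P with 1% DMSO final; samples were prepared on ice. Primary screen at 300 μM ligand. Read at 485 nm excitation / 520 nm emission. Signal normalized to buffer+probe and protein+probe controls; background blanked with buffer-only PBS-P/1% DMSO.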
# [5] = Cmax in fasted C57BL/6 mouse at 10 mg/kg, po by LC-MS/MS analysis; type: ADME, organism-based; set-up: dose 10 mg/kg, route po; conditions: in vivo
# In short: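 EDTA-K2 plasma was protein-precipitated with internal standard and centrifuged 20 min at 4 °C. Analysis by LC-MS/MS against a 1–1000 ng/mL calibration curve.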
# Cytochrome P450 2C8 = biological target: T3, Cytochrome P450 2C8 (Homo sapiens, UniProt P10632); assay: Inhibition of CYP2C8 in human liver microsomes using amodiaquine as a substrate preincubated for 10 mins followed by NADPH addition and measured after 10 mins by LC/MS/MS analysis
# T3 sequence (P10632 whole entry): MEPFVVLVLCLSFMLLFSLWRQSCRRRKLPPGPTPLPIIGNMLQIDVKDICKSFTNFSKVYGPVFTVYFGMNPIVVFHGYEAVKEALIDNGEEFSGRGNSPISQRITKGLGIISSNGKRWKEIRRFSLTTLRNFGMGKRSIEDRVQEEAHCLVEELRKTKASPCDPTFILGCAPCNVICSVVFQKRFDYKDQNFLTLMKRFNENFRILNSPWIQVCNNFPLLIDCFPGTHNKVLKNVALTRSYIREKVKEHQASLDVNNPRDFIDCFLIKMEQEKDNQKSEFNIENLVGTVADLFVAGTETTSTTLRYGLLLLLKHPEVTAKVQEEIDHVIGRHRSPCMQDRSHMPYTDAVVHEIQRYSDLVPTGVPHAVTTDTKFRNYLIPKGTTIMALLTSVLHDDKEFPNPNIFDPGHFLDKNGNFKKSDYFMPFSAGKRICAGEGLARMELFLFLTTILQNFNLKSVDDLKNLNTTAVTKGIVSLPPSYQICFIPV
# [6] = Half life in fasted C57BL/6 mouse at 3 mg/kg, iv by LC-MS/MS analysis; type: ADME, organism-based; conditions: in vivo
# [7] = biological target: T4, Atrial natriuretic peptide receptor 3 (Rattus norvegicus) (UniProt P41740); assay: Agonist activity at NPRC in rat aorta assessed as inhibition of cANF4-23 induced vasorelaxation in presence of osteocrin by Organ bath assay; type: tissue-based; conditions: filed as agonist
# T4 sequence (whole entry): T1 sequence (P41740 whole entry)
# [8] = biological target: T4, Atrial natriuretic peptide receptor 3 (Rattus norvegicus); assay: Agonist activity at NPRC in rat small mesenteric arteries assessed as inhibition of cANF4-23 induced vasorelaxation in presence of M372049 by Organ bath assay; type: tissue-based; conditions: Artery, filed as agonist
# In short: (§1)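 Small mesenteric artery rings from male Wistar rats in classical tissue-bath pharmacology. Vessels were preincubated 15 min with M372049 10 μM or osteocrin 100 nM before the vasorelaxant response to test agents was assessed.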
# [9] = biological target: T4, Atrial natriuretic peptide receptor 3 (Rattus norvegicus); assay: Agonist activity at NPRC in rat small mesenteric arteries assessed as inhibition of cANF4-23 induced vasorelaxation in presence of osteocrin by Organ bath assay; type: tissue-based; conditions: Artery, filed as agonist; in short: as §1
# [10] = biological target: T5, Atrial natriuretic peptide receptor 3 (Homo sapiens, UniProt P17342); assay: Binding affinity to CM5 sensor chip immobilized human NPR-C (27 to 541 residues) assessed as dissociation constant by surface plasmon resonance analysis
# T5 sequence (P17342 whole entry): T2 sequence (whole entry)
# [11] = Mean residence time (0 to infinity) in fasted C57BL/6 mouse at 3 mg/kg, iv by LC-MS/MS analysis; conditions: in vivo
# [12] = Mean residence time (0 to infinity) in fasted C57BL/6 mouse at 10 mg/kg, po by LC-MS/MS analysis; conditions: in vivo
# [13] = Half life in fasted C57BL/6 mouse at 10 mg/kg, po by LC-MS/MS analysis; type: ADME, organism-based; conditions: in vivo
smiles,measurement,setting,value
CC(=O)Nc1ccc(Nc2ncnc(NCCC(=O)OC(C)(C)C)n2)cc1,EC50,[1],15.5 µM
same,Activity,[2],37.7%
same,CLH,[3],11.8 µL/min
same,Tmax,in vivo,15 min
same,IC50,Cytochrome P450 3A4,> 50 µM
same,Activity,[4],< 17%
same,Cmax,[5],612 ng/mL
same,IC50,Cytochrome P450 2C8,> 50 µM
same,half-life,[6],34 min
same,Activity,[7],Active
same,Activity,[8],Active
same,Activity,[9],Active
same,Kd,[10],146 µM
same,MRT inf,[11],15.7 min
same,MRT inf,[12],79.8 min
same,half-life,[13],82.2 min
